What all share (type): functional
Assay [1] relates to Streptococcus pneumoniae. Kind of assay: Antimicrobial activity against Streptococcus pneumoniae ATCC 49619. The procedure, abridged: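 MICs determined by broth microdilution as recommended by CLSI. Agents tested included tetracycline, doxycycline, penicillin G, erythromycin and chloramphenicol. Tigecycline results were interpreted against FDA breakpoints.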
Assay [2] deals with Streptococcus pneumoniae. Kind of assay: Antimicrobial susceptibility of tetracycline-resistant Streptococcus pneumoniae from respiratory tract disease patient assessed as percent resistant isolates. The procedure, abridged: (§1)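 MICs determined for all tetracycline-resistant isolates by broth microdilution per CLSI recommendations. Agents tested included tetracycline, doxycycline, penicillin G, erythromycin and chloramphenicol. FDA breakpoints were applied to categorize tigecycline results.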

The subject of assay [3] is Streptococcus pneumoniae. Nature of the assay: Antimicrobial susceptibility of tetracycline-resistant Streptococcus pneumoniae from respiratory tract disease patient assessed as percent susceptible isolates. The procedure, abridged:
as §1

The values below come from ChEMBL document CHEMBL1145535, “Clonal diversity and resistance mechanisms in tetracycline-nonsusceptible Streptococcus pneumoniae isolates in Poland” (2007).

Usually MIC50 stands for the lowest concentration that inhibits either 50% of growth or 50% of the strains tested, depending on the study. As a reminder, the MIC90 is the lowest concentration that inhibits either 90% of growth or 90% of the strains tested, depending on the study. Low readings indicate higher susceptibility, high ones lower susceptibility.

In brackets after ≈: the same amount, converted by molar mass.

In the assay on Streptococcus pneumoniae [1], `CO/N=C(\C(=O)N[C@@H]1C(=O)N2C(C(=O)O)=C(COC(C)=O)CS[C@H]12)c1csc(N)n1` [CEFOTAXIME] registered an MIC50 of 0.015 µg/mL (≈ 0.0329 µM) and an MIC90 of 1 µg/mL (≈ 2.2 µM). Further, the Activity in the assay with Streptococcus pneumoniae [2] was found to be 2.1%. The Activity in the assay with Streptococcus pneumoniae [3] came to 93.8%.
For `O=C(N[C@H](CO)[C@H](O)c1ccc([N+](=O)[O-])cc1)C(Cl)Cl` [CHLORAMPHENICOL] the same measures were 4 µg/mL (≈ 12.4 µM), 16 µg/mL (≈ 49.5 µM), 39.2% and 70.7%.
On the same counts, the results for `CCC[C@@H]1C[C@@H](C(=O)N[C@@H]([C@H]2O[C@H](SC)[C@H](O)[C@@H](O)[C@H]2O)[C@H](C)Cl)N(C)C1` [CLINDAMYCIN] are no more than 0.03 µg/mL, greater than 4 µg/mL, 23.1% and 76.9%.
In the assay with Streptococcus pneumoniae [1], `C[C@H]1c2cccc(O)c2C(=O)C2=C(O)[C@]3(O)C(=O)C(C(N)=O)=C(O)[C@@H](N(C)C)[C@@H]3[C@@H](O)[C@@H]21.O` [DOXYCYCLINE] had an MIC50 of 4 µg/mL and an MIC90 of 8 µg/mL. Besides, the Activity with Streptococcus pneumoniae [2] stood at 25.2%. Moreover, the Activity in the assay on Streptococcus pneumoniae [3] was found to be 19.9%.
On the same counts, the results for `CC[C@H]1OC(=O)[C@H](C)[C@@H](O[C@H]2C[C@@](C)(OC)[C@@H](O)[C@H](C)O2)[C@H](C)[C@@H](O[C@@H]2O[C@H](C)C[C@H](N(C)C)[C@H]2O)[C@](C)(O)C[C@@H](C)C(=O)[C@H](C)[C@@H](O)[C@]1(C)O` [ERYTHROMYCIN] are no more than 0.25 µg/mL, greater than 16 µg/mL, 26.4% and 72.4%.
For `C[C@H]1COc2c(N3CCN(C)CC3)c(F)cc3c(=O)c(C(=O)O)cn1c23.C[C@H]1COc2c(N3CCN(C)CC3)c(F)cc3c(=O)c(C(=O)O)cn1c23.O` [LEVOFLOXACIN] the same measures were 1 µg/mL, 1 µg/mL, 0.4% and 98.8%.
In the assay with Streptococcus pneumoniae [1], `CC(=O)NC[C@H]1CN(c2ccc(N3CCOCC3)c(F)c2)C(=O)O1` [LINEZOLID] returned an MIC50 of 1 µg/mL (≈ 2.96 µM) and an MIC90 of 1 µg/mL (≈ 2.96 µM). Moreover, the Activity with Streptococcus pneumoniae [3] amounted to 100%.
For `C[C@@H](O)[C@H]1C(=O)N2C(C(=O)O)=C(S[C@@H]3CN[C@H](C(=O)N(C)C)C3)[C@H](C)[C@H]12` [MEROPENEM], in the assay on Streptococcus pneumoniae [1], the MIC50 is no more than 0.015 µg/mL and the MIC90 is 0.5 µg/mL (≈ 1.3 µM). Besides, in the assay with Streptococcus pneumoniae [2], the Activity stood at 0.4%. The Activity in the assay with Streptococcus pneumoniae [3] stood at 86.8%.
On the same counts, the results for `CN(C)c1ccc(O)c2c1C[C@H]1C[C@H]3[C@H](N(C)C)C(O)=C(C(N)=O)C(=O)[C@@]3(O)C(O)=C1C2=O` [MINOCYCLINE] are 4 µg/mL (≈ 8.74 µM), 8 µg/mL (≈ 17.5 µM), 38.8% and 24.4%.
For `CC1(C)S[C@@H]2[C@H](NC(=O)Cc3ccccc3)C(=O)N2[C@H]1C(=O)O` [PENICILLIN G] the same measures were 0.015 µg/mL (≈ 0.0449 µM), 2 µg/mL (≈ 5.98 µM), 14.9% and 74%.
On the same counts, the results for `CO[C@H]1/C=C/O[C@@]2(C)Oc3c(C)c(O)c4c(O)c(c(/C=N/N5CCN(C)CC5)c(O)c4c3C2=O)NC(=O)/C(C)=C\C=C\[C@H](C)[C@H](O)[C@@H](C)[C@@H](O)[C@@H](C)[C@H](OC(C)=O)[C@@H]1C` [RIFAMPIN] are no more than 0.03 µg/mL, no more than 0.03 µg/mL, 0.8% and 98.8%.
In the assay on Streptococcus pneumoniae [1], `CC[C@H]1OC(=O)[C@H](C)C(=O)[C@H](C)[C@@H](O[C@@H]2O[C@H](C)C[C@H](N(C)C)[C@H]2O)[C@](C)(OC)C[C@@H](C)C(=O)[C@H](C)[C@H]2N(CCCCn3cnc(-c4cccnc4)c3)C(=O)O[C@]12C` [TELITHROMYCIN] yielded an MIC50 of no more than 0.015 µg/mL. Besides, the MIC90 with Streptococcus pneumoniae [1] was no more than 0.015 µg/mL. In addition, the Activity in the assay on Streptococcus pneumoniae [2] is listed as 0.4%; with Streptococcus pneumoniae [3] it was 98.8%.
In the assay on Streptococcus pneumoniae [1], `CN(C)[C@@H]1C(O)=C(C(N)=O)C(=O)[C@@]2(O)C(O)=C3C(=O)c4c(O)cccc4[C@@](C)(O)[C@H]3C[C@@H]12` [TETRACYCLINE] displayed an MIC50 of 32 µg/mL (≈ 72 µM) and an MIC90 of 64 µg/mL (≈ 144 µM). The Activity with Streptococcus pneumoniae [2] was determined as 100%.
In the assay with Streptococcus pneumoniae [1], `CN(C)c1cc(NC(=O)CNC(C)(C)C)c(O)c2c1C[C@H]1C[C@H]3[C@H](N(C)C)C(O)=C(C(N)=O)C(=O)[C@@]3(O)C(O)=C1C2=O` [TIGECYCLINE] showed an MIC50 of 0.015 µg/mL (≈ 0.0256 µM) and an MIC90 of 0.03 µg/mL (≈ 0.0512 µM). Besides, in the assay on Streptococcus pneumoniae [3], the Activity is reported as 100%.
With `COc1cc(Cc2cnc(N)nc2N)cc(OC)c1OC` [TRIMETHOPRIM], in the assay with Streptococcus pneumoniae [1], the MIC50 was 2 µg/mL (≈ 6.89 µM). The same compound returned an MIC90 in the assay on Streptococcus pneumoniae [1] of 8 µg/mL (≈ 27.6 µM). Further, the Activity with Streptococcus pneumoniae [2] turned out to be 38.4%; with Streptococcus pneumoniae [3], 30.2%.
With `CN[C@H](CC(C)C)C(=O)N[C@H]1C(=O)N[C@@H](CC(N)=O)C(=O)N[C@H]2C(=O)N[C@H]3C(=O)N[C@H](C(=O)N[C@H](C(=O)O)c4cc(O)cc(O)c4-c4cc3ccc4O)[C@H](O)c3ccc(c(Cl)c3)Oc3cc2cc(c3O[C@@H]2O[C@H](CO)[C@@H](O)[C@H](O)[C@H]2O[C@H]2C[C@](C)(N)[C@H](O)[C@H](C)O2)Oc2ccc(cc2Cl)[C@H]1O` [VANCOMYCIN], in the assay on Streptococcus pneumoniae [1], the MIC50 came out at 0.25 µg/mL (≈ 0.173 µM) and the MIC90 came out at 0.5 µg/mL (≈ 0.345 µM). The Activity in the assay with Streptococcus pneumoniae [3] was 100%.
